In the library only some 1.9% were active in any assay of this set; here they are far more common.
PLC-gamma1 inh = PLC-gamma1 enzyme inhibitors, primary screen, biochemical, fluorescence, purified enzyme. 1-phosphatidylinositol 4,5-bisphosphate phosphodiesterase gamma-1 (Homo sapiens), P19174. fluorogenic substrate. inhibition, % at 12.2 µM. 0.84% of 370,000 active; in the data active = inhibition above about 9.5%
PLC-beta3 inh = human PLC-beta3 inhibitors, primary screen, biochemical, fluorescence; inhibition, % at 12.2 µM; Purified PLC-beta3, fluorogenic substrate; 0.18% of 370,000 active; AID 720704, 2013
ARFGAP1 inhibitor = inhibitors of rat ARFGAP1 GAP activity, primary screen, biochemical, fluorescence polarization, GDP tracer; Arfgap1-stimulated ARF1 GTP hydrolysis, GDP FP detection; ADP-ribosylation factor GTPase-activating protein 1 (Rattus norvegicus), Q62848; 0.26% of 360,000 active; inhibition, % at 16.5 µM;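 active = inhibition above a per-plate limit, mean inhibition of low control wells plus 3 SD, cut at about 25% in these data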
Target sequence (Q62848 1-136 limits assumed): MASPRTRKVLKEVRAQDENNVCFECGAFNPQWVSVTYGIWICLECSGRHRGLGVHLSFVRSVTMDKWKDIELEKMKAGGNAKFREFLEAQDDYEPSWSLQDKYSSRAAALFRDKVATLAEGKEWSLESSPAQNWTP
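Material: rat Arfgap1 catalytic domain, aa 1-136; also added: human ARF1(Δ1-17)-GTP substrate; compound dosing: one concentration, 16.5 µM, DMSO 1.26%; incubation: GTP hydrolysis reaction 2 h at 25 °C; measured by: Tracer-displacement fluorescence polarization with EDTA stop, 620/688 nm; evaluation: % inhibition from polarization; repeats: one replicate per compound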
ASAP1 inh = inhibitors of human ASAP1 ArfGAP activity, primary screen, biochemical, fluorescence polarization | ASAP1-stimulated ARF1 GTP hydrolysis, GDP FP detection | inhibition, % at 16.5 µM | 0.19% of 360,000 active | AID 624377, 2012; in the data active = inhibition above about 25%
HGIII-sPLA2 inh = human group III sPLA2 inhibitors, primary screen, biochemical, QFRET, BODIPY PC-A2 liposome substrate; Group 3 secretory phospholipase A2 (Homo sapiens), Q9NZ20; QFRET BODIPY PC-A2 liposome hydrolysis, fluorescence; inhibition, % at 12.2 µM; 0.56% of 370,000 active;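 active = inhibition above mean plus 3 SD of compounds lying within the high and low control bounds, cut at about 19% in these data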
Target sequence (Q9NZ20 whole entry, looked up): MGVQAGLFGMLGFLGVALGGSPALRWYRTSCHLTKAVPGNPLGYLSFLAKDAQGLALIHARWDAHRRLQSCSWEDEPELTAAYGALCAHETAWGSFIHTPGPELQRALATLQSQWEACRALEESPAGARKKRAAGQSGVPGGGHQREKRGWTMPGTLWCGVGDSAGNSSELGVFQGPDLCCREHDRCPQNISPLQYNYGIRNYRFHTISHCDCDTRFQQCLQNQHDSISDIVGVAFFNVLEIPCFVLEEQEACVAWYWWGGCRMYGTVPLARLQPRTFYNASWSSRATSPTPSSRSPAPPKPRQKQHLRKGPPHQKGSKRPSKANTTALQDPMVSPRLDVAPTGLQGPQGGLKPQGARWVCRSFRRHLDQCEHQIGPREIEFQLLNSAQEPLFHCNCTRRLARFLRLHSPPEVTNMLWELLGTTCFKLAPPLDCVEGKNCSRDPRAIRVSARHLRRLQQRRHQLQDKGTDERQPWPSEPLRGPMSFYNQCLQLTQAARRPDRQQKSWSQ
PLCgamma1 ctr = PLC-gamma1 enzyme inhibitors, counter-screen for PLC-beta3 inhibitor project, biochemical, fluorescence. inhibition, % at 12.3 µM. purified PLC-gamma1, fluorogenic substrate. shares compounds with PLC-gamma1 inh. AID 743258, 2014. 3.1% of 3,300 active; in the data active = inhibition above about 9.5%
PLCb3 confirm = PLC-beta3 inhibitor confirmation, biochemical, fluorescence, purified enzyme | shares compounds with PLC-gamma1 inh | fluorogenic substrate fluorescence | inhibition, % at 12.3 µM | 1% of 3,300 active | AID 743261, 2014
Hits are given with their value. Cut-off read from the data, not from the text of the source, unless noted: active = inhibition above about 11%; inactive = the rest.

How did CC(C)c1cc(C(=O)NCCc2cccs2)c(N)s1 do in these assays?
PLC-gamma1 inh: inactive; PLC-beta3 inh: inactive; ARFGAP1 inhibitor: inactive; ASAP1 inh: inactive; HGIII-sPLA2 inh: inactive

What do the screens show for `CC1CCCC(C)N1C(=O)COC(=O)COc1ccc(C#N)cc1` (stereo not given)?
PLC-gamma1 inh: 11.2; PLC-beta3 inh: inactive; ARFGAP1 inhibitor: inactive; ASAP1 inh: inactive; HGIII-sPLA2 inh: inactive; PLCgamma1 ctr: inactive; PLCb3 confirm: inactive

How did COc1cccc(CNCCO)c1OCc1ccccc1Cl do in these assays?
PLC-gamma1 inh: 11.0; PLC-beta3 inh: inactive; ARFGAP1 inhibitor: inactive; ASAP1 inh: inactive; HGIII-sPLA2 inh: inactive; PLCgamma1 ctr: inactive; PLCb3 confirm: inactive

What do the screens show for `COC(=O)c1sccc1S(=O)(=O)Nc1ccc(S(N)(=O)=O)cc1`?
PLC-gamma1 inh: inactive; PLC-beta3 inh: inactive; ARFGAP1 inhibitor: inactive; ASAP1 inh: inactive; HGIII-sPLA2 inh: inactive

What do the screens show for `CCc1ccccc1NC(=O)CCC(=O)N1CCN(C(C)=O)CC1`?
PLC-gamma1 inh: inactive; PLC-beta3 inh: inactive; ARFGAP1 inhibitor: inactive; ASAP1 inh: inactive; HGIII-sPLA2 inh: inactive

What do the screens show for `COC(=O)[C@]12C[C@H](CC(=O)NCc3ccc(OC)c(OC)c3)C(=O)N(Cc3cccc4ccccc34)C1=C[C@H](C(C)(C)C)O[C@@H]2C`?
PLC-gamma1 inh: inactive; PLC-beta3 inh: inactive; HGIII-sPLA2 inh: inactive

What do the screens show for `CCOC(=O)N1CCN(Cc2nc3cc(NC(=O)C(C)C)ccc3n2CC)CC1`?
PLC-gamma1 inh: inactive; PLC-beta3 inh: inactive; ARFGAP1 inhibitor: inactive; ASAP1 inh: inactive; HGIII-sPLA2 inh: inactive

What do the screens show for `NC(=O)NC(=O)CN1C(=O)NC(c2ccccc2)(c2ccccc2)C1=O`?
PLC-gamma1 inh: 11; PLC-beta3 inh: inactive; ARFGAP1 inhibitor: inactive; ASAP1 inh: inactive; HGIII-sPLA2 inh: inactive; PLCgamma1 ctr: inactive; PLCb3 confirm: inactive

How did Cc1ccc(CN2CCN(Cc3cccc4c3OCO4)CC2CCO)cc1 (stereo not given) do in these assays?
PLC-gamma1 inh: inactive; PLC-beta3 inh: 15.0; ARFGAP1 inhibitor: inactive; ASAP1 inh: inactive; HGIII-sPLA2 inh: inactive; PLCgamma1 ctr: inactive; PLCb3 confirm: inactive

Results for COc1cc(C(=O)NC2CC(C)CC(C)(C)C2)cc(OC)c1OC (stereo not given) ?
PLC-gamma1 inh: inactive; PLC-beta3 inh: 12; ARFGAP1 inhibitor: inactive; ASAP1 inh: inactive; HGIII-sPLA2 inh: inactive; PLCgamma1 ctr: inactive; PLCb3 confirm: inactive

What do the screens show for `COc1ccc(/C=C/C(=O)Nc2ccc(OC)cc2[N+](=O)[O-])cc1`?
PLC-gamma1 inh: inactive; PLC-beta3 inh: inactive; ARFGAP1 inhibitor: inactive; ASAP1 inh: inactive; HGIII-sPLA2 inh: inactive

What do the screens show for `Cc1ccc(S(=O)(=O)N2CCC(C(=O)NCCN3CCOCC3)CC2)cc1C`?
PLC-gamma1 inh: inactive; PLC-beta3 inh: inactive; ARFGAP1 inhibitor: inactive; ASAP1 inh: inactive; HGIII-sPLA2 inh: inactive

Results for COc1cccc(NC(=O)n2ncc3c(C)cccc32)c1 ?
PLC-gamma1 inh: 10.4; PLC-beta3 inh: inactive; ARFGAP1 inhibitor: inactive; ASAP1 inh: inactive; HGIII-sPLA2 inh: inactive; PLCgamma1 ctr: inactive; PLCb3 confirm: inactive

How did C#CCNC(=O)C[C@H]1C[C@@]2(C(=O)OC)C(=C[C@H](C3CCCC3)O[C@@H]2C)N(CCc2ccc(OC)c(OC)c2)C1=O do in these assays?
PLC-gamma1 inh: inactive; PLC-beta3 inh: inactive; HGIII-sPLA2 inh: inactive

What do the screens show for `Cc1ccccc1C(=O)NC1CCN(Cc2nnnn2C2CCCC2)CC1`?
PLC-gamma1 inh: 14; PLC-beta3 inh: inactive; ARFGAP1 inhibitor: inactive; ASAP1 inh: inactive; HGIII-sPLA2 inh: inactive; PLCgamma1 ctr: 12; PLCb3 confirm: inactive

What do the screens show for `NC(=O)c1c(N)[nH]c(C(=O)c2ccccc2)c1-c1ccccc1`?
PLC-gamma1 inh: inactive; PLC-beta3 inh: inactive; ARFGAP1 inhibitor: inactive; ASAP1 inh: inactive; HGIII-sPLA2 inh: inactive

Results for COc1ccc(/C=C2\CCC(C3CCCC3)C2=O)cc1 (stereo not given) ?
PLC-gamma1 inh: 10.0; PLC-beta3 inh: inactive; ARFGAP1 inhibitor: inactive; ASAP1 inh: inactive; HGIII-sPLA2 inh: inactive; PLCgamma1 ctr: inactive; PLCb3 confirm: inactive

Results for CCC1S/C(=N/N=C/c2cccs2)NC1=O (stereo not given) ?
PLC-gamma1 inh: 15; PLC-beta3 inh: inactive; ARFGAP1 inhibitor: inactive; ASAP1 inh: inactive; HGIII-sPLA2 inh: inactive; PLCgamma1 ctr: inactive; PLCb3 confirm: inactive

How did Cc1cccc(C(=O)Nc2nc3ncccn3c2-c2ccc(F)c(F)c2)c1 do in these assays?
PLC-gamma1 inh: inactive; PLC-beta3 inh: inactive; HGIII-sPLA2 inh: inactive

Results for O=C(NCCN1CCOCC1)Nc1ccc(Cl)cc1 ?
PLC-gamma1 inh: 12.3; PLC-beta3 inh: inactive; ARFGAP1 inhibitor: inactive; ASAP1 inh: inactive; HGIII-sPLA2 inh: inactive; PLCgamma1 ctr: inactive; PLCb3 confirm: inactive

How did CC1(C)O[C@@H]2[C@H](O1)[C@@H](CO)O[C@H]2n1ccc(=O)[nH]c1=O do in these assays?
PLC-gamma1 inh: inactive; PLC-beta3 inh: inactive; ARFGAP1 inhibitor: inactive; ASAP1 inh: inactive; HGIII-sPLA2 inh: inactive

What do the screens show for `O=C(C(=O)N1CCC(CNC(=O)c2sc3ccccc3c2Cl)CC1)c1cccs1`?
PLC-gamma1 inh: inactive; PLC-beta3 inh: inactive; ARFGAP1 inhibitor: inactive; ASAP1 inh: inactive; HGIII-sPLA2 inh: inactive

What do the screens show for `Cc1[nH]c2ccccc2c1C(=O)CSC(=S)N1CCCCC1`?
PLC-gamma1 inh: 15; PLC-beta3 inh: inactive; ARFGAP1 inhibitor: inactive; ASAP1 inh: inactive; HGIII-sPLA2 inh: inactive; PLCgamma1 ctr: inactive; PLCb3 confirm: inactive

Results for C#CCOCCOCCOCCNc1nc(N2CCN(C(=O)[C@H](CCCN=C(N)N)n3cc(C(N)[C@@H](C)CC)nn3)CC2)nc(N2CCN(C(=O)[C@H](CC(N)=O)n3cc([C@@H](N)CC(N)=O)nn3)CC2)n1 (stereo not given in full) ?
PLC-gamma1 inh: inactive; PLC-beta3 inh: inactive; ARFGAP1 inhibitor: inactive; ASAP1 inh: inactive; HGIII-sPLA2 inh: inactive

How did CSc1ccc(C2C(C#N)=C(N)Oc3cc4c(cc32)OCO4)cc1 (stereo not given) do in these assays?
PLC-gamma1 inh: inactive; PLC-beta3 inh: inactive; ARFGAP1 inhibitor: inactive; ASAP1 inh: inactive; HGIII-sPLA2 inh: inactive

How did CCCCCCCCN1C(=O)[C@@H](CC(=O)NCCCN2CCCC2=O)C[C@@]2(C(=O)OC)C1=C[C@H](C(C)(C)C)O[C@@H]2C do in these assays?
PLC-gamma1 inh: inactive; PLC-beta3 inh: inactive; ARFGAP1 inhibitor: inactive; ASAP1 inh: inactive; HGIII-sPLA2 inh: inactive
